This passage reports Activity, IC50 and solubility results from ChEMBL document CHEMBL4330063, “New naphthopyran analogues of LY290181 as potential tumor vascular-disrupting agents” (Eur J Med Chem, 2019).

Activity calls are given as the source filed them. The rule behind the calls is not given here.

The subject of series [1] is HT-29. Kind of series: Cell cycle arrest in human HT-29 cells assessed as accumulation of cells at G1 phase at 350 nM after 24 hrs by propidium iodide staining-based flow cytometric analysis (reference value: 75.1 +/- 1.1%). Format: functional.
Series [2] concerns HT-29. Kind of series: Cell cycle arrest in human HT-29 cells assessed as accumulation of cells at S phase at 250 nM after 24 hrs by propidium iodide staining-based flow cytometric analysis (reference value: 12.3 +/- 0.4%). Format: functional.
For series [3], the system named is HT-29. Kind of series: Cell cycle arrest in human HT-29 cells assessed as accumulation of cells at G1 phase at 100 nM after 24 hrs by propidium iodide staining-based flow cytometric analysis (reference value: 75.1 +/- 1.1%). Format: functional.
Series [4] has as its system HT-29. Kind of series: Cell cycle arrest in human HT-29 cells assessed as accumulation of cells at S phase at 350 nM after 24 hrs by propidium iodide staining-based flow cytometric analysis (reference value: 12.3 +/- 0.4%). Format: functional.
Series [5] concerns Chorioallantoic membrane. The experiment in a line: Antiangiogenic activity in Leghorn chicken embryo chorioallantoic membrane assessed as disruption of smaller blood vessels at 5 nmol after 6 hrs by light microscopic analysis. Format: functional, tissue-based. The following applies: Gallus gallus. In short, it runs like this:
(§1)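 Fertilized chicken eggs, CAM assay. Compound was applied topically into a small silicon foil ring placed on the CAM. The membrane and its extraembryonal blood vessels were monitored over 24 h, with observations at 6 h and 24 h post application.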

Series [6] has as its system A2780. The experiment in a line: Antiproliferative activity against human A2780 cells after 72 hrs by SRB assay. Format: functional, cell-based. Particulars: A2780, 72 h. In short, it runs like this:
(§2)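 Ovarian A2780 and cisplatin-resistant A2780cis cells were exposed for 72 h and stained with SRB. IC50 comes from dose-response curves, as means±SD of three independent experiments. Final DMSO was below 1%, with matched vehicle controls.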

For series [7], the system named is HT-29. Kind of series: Cell cycle arrest in human HT-29 cells assessed as accumulation of cells at G2/M phase at 350 nM after 24 hrs by propidium iodide staining-based flow cytometric analysis (reference value: 11.4 +/- 1.4%). Format: functional.
Series [8] deals with 518A2. The experiment in a line: Antiproliferative activity against human 518A2 cells after 72 hrs by MTT assay. Format: functional, cell-based. Particulars: for IC50: 518A2, 72 h. In a few lines: (§3)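 MTT read-out after 72 h of continuous exposure. Viability is expressed as percentage of viable cells relative to untreated controls. IC50 comes from dose-response curves. Values are means±SD of four independent experiments (two for some entries). DMSO was below 1%, with vehicle controls at equal DMSO. Precipitation was excluded spectrometrically and microscopically.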

The next series concerns PANC-1. The experiment in a line: Antiproliferative activity against human PANC1 cells after 72 hrs by MTT assay. Format: functional, cell-based. Particulars: PANC-1, 72 h. In a few lines:
as §3

In series [9] the test system is Chorioallantoic membrane. The experiment in a line: Antiangiogenic activity in Leghorn chicken embryo chorioallantoic membrane assessed as reduction in diameter of main blood vessel at 5 nmol after 24 hrs by light microscopic analysis. Format: functional, tissue-based. The following applies: Gallus gallus. In short, it runs like this:
as §1

Series [10] is described as follows: Antiproliferative activity against human A2780cis cells after 72 hrs by SRB assay. Format: functional, cell-based. In short, it runs like this:
as §2

The target of another series is Tubulin (Homo sapiens) (UniProt P68371+Q9H4B7+P0DPH7+P68366+Q13509+Q71U36+P04350+Q3ZCM7+P07437+P68363+Q9BQE3+Q6PEY2+Q13885+Q9BVA1+Q9BUF5). Kind of series: Induction of microtubule disruption in human 518A2 cells at 100 nM after 3 hrs by DAPI staining-based fluorescence microscopic analysis. Format: cell-based. In a few lines:
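Microtubule organization in 518A2 melanoma cells was checked by tubulin immunofluorescence staining after 3 h exposure to 100 nM, with DAPI as the nuclear counterstain. Images come from two independent experiments.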

Series [11] concerns A2780. Kind of series: Antivascular activity against human A2780 cells xenografted in nude mouse assessed as tumor discoloration at 200 mg/kg administered on every other day and measured after 24 hrs. Format: functional, organism-based. Particulars: in the assay text read “administered as single dose” for “administered on every other day”. In short, it runs like this: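 Mice bore A2780 tumor xenografts. Compound was formulated in tween80/ethanol (1:1) and injected as single doses. Tumors were inspected for discoloration as a sign of vascular disruption, and treated tumors were examined histologically for hemorrhage and necrosis.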

In series [12] the test system is 518A2. The experiment in a line: Induction of apoptosis in human 518A2 cells at 100 nM after 24 hrs by TUNEL assay relative to control. Format: functional.
Series [13] deals with HT-29. The experiment in a line: Cell cycle arrest in human HT-29 cells assessed as accumulation of cells at G2/M phase at 250 nM after 24 hrs by propidium iodide staining-based flow cytometric analysis (reference value: 11.4 +/- 1.4%). Format: functional.
Series [14] has as its system 518A2. The experiment in a line: Effect on F-actin in human 518A2 cells assessed as thick stress fibers formation at 100 nM after 3 hrs by DAPI staining-based fluorescence microscopic analysis. Format: cell-based. In short, it runs like this: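 518A2 melanoma cells were treated with 100 nM for 3 h. Filamentous actin was fluorescence-labelled, nuclei were counterstained with DAPI, and the cells were imaged by fluorescence microscopy. Images come from two independent experiments.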

A short description of series [15]: Antiproliferative activity against human MCF7/Topo cells after 72 hrs by MTT assay. Format: functional, cell-based. In a few lines:
as §3

Series [16] deals with HT-29. The experiment in a line: Cell cycle arrest in human HT-29 cells assessed as accumulation of cells at sub G1 phase at 350 nM after 24 hrs by propidium iodide staining-based flow cytometric analysis (reference value: 1.2 +/- 0.3%). Format: functional.
Series [17] has as its system Chorioallantoic membrane. Kind of series: Antiangiogenic activity in Leghorn chicken embryo chorioallantoic membrane assessed as induction of hemorrhages at 5 nmol after 24 hrs by light microscopic analysis. Format: functional, tissue-based. The following applies: Gallus gallus. In short, it runs like this: as §1
The next series concerns DLD-1. The experiment in a line: Antiproliferative activity against human DLD1 cells after 72 hrs by MTT assay. Format: functional, cell-based. Particulars: DLD-1, 72 h. In a few lines:
as §3

For series [18], the system named is EA.hy 926. Kind of series: Cytotoxicity against human EAhy926 cells at 100 nM after 24 hrs by MTT assay relative to control. Format: cell-based. Particulars: ea.hy 926, 24 h, 0.1 µM.
In series [19] the test system is HT-29. The experiment in a line: Cell cycle arrest in human HT-29 cells assessed as accumulation of cells at G1 phase at 250 nM after 24 hrs by propidium iodide staining-based flow cytometric analysis (reference value: 75.1 +/- 1.1%). Format: functional.
Series [20] deals with EA.hy 926. Kind of series: Antiproliferative activity against human EAhy926 cells after 72 hrs by MTT assay. Format: functional, cell-based. Particulars: EA.hy 926, 72 h. In short, it runs like this:
as §3

Series [21] deals with 518A2. Kind of series: Antimigratory activity against human 518A2 cells at 50 nM after 48 hrs by wound healing assay. Format: functional, cell-based.
Series [22] relates to Chorioallantoic membrane. Kind of series: Antiangiogenic activity in Leghorn chicken embryo chorioallantoic membrane assessed as disruption of smaller blood vessels at 5 nmol after 24 hrs by light microscopic analysis. Particulars: Gallus gallus. Format: functional, tissue-based. In a few lines:
as §1

Series [23] has as its system EA.hy 926. The experiment in a line: Antiangiogenic activity against human EAhy926 cells assessed as inhibition of tube formation on matrigel at 100 nM after 24 hrs by light microscopic analysis. Format: functional, cell-based. In short, it runs like this:
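Ea.Hy926 endothelial hybrid cells were seeded on matrigel with compound and examined for tubular/cord-like network formation versus untreated controls. Viability under the same conditions was checked in parallel by MTT to exclude cytotoxic effects.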

Series [24] has as its system HT-29. Kind of series: Cell cycle arrest in human HT-29 cells assessed as accumulation of cells at sub G1 phase at 250 nM after 24 hrs by propidium iodide staining-based flow cytometric analysis (reference value: 1.2 +/- 0.3%). Format: functional.
Series [25] has as its system Chorioallantoic membrane. The experiment in a line: Antiangiogenic activity in Leghorn chicken embryo chorioallantoic membrane assessed as induction of hemorrhages at 5 nmol after 6 hrs by light microscopic analysis. Particulars: Gallus gallus. Format: functional, tissue-based. In a few lines:
as §1

Series [26] has as its system HT-29. Kind of series: Antiproliferative activity against human HT-29 cells after 72 hrs by MTT assay. Format: functional, cell-based. The following applies: HT-29, 72 h. In a few lines:
as §3

Series [27] deals with HT-29. Kind of series: Cell cycle arrest in human HT-29 cells assessed as accumulation of cells at sub G1 phase at 100 nM after 24 hrs by propidium iodide staining-based flow cytometric analysis (reference value: 1.2 +/- 0.3%). Format: functional.
The subject of series [28] is HT-29. The experiment in a line: Cell cycle arrest in human HT-29 cells assessed as accumulation of cells at G2/M phase at 100 nM after 24 hrs by propidium iodide staining-based flow cytometric analysis (reference value: 11.4 +/- 1.4%). Format: functional.
Series [29] concerns Chorioallantoic membrane. Kind of series: Antiangiogenic activity in Leghorn chicken embryo chorioallantoic membrane assessed as reduction in blood vessel area at 5 nmol after 6 hrs by light microscopic analysis relative to control. Format: functional, tissue-based. The arrangement: scale not given: the % may be the effect or the level left. The following applies: Gallus gallus. In a few lines:
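The CAM assay was run with topical application into a silicon foil ring atop the CAM of fertilized chicken eggs. Area covered by blood vessels was quantified by fractal analysis relative to control.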

Series [30] has as its system HT-29. Kind of series: Cell cycle arrest in human HT-29 cells assessed as accumulation of cells at S phase at 100 nM after 24 hrs by propidium iodide staining-based flow cytometric analysis (reference value: 12.3 +/- 0.4%). Format: functional.
Series [31] is described as follows: Antiproliferative activity against human KB-V1/Vbl cells after 72 hrs by MTT assay. Format: functional, cell-based. In short, it runs like this:
as §3

Series [32] concerns Chorioallantoic membrane. The experiment in a line: Antiangiogenic activity in Leghorn chicken embryo chorioallantoic membrane assessed as effect on blood vessel length at 5 nmol after 6 hrs by light microscopic analysis. Format: functional, tissue-based. Particulars: Gallus gallus. In short, it runs like this: as §1
Series [33] is described as follows: Solubility in tween80/ethanol (1:1) solution. Format: physicochemical.
The subject of a further series is HCT-116. The experiment in a line: Antiproliferative activity against human HCT116 cells after 72 hrs by MTT assay. Format: functional, cell-based. Particulars: HCT-116, 72 h. In short, it runs like this: as §3

Turning to `N#CC1=C(N)Oc2c(ccc3ccccc23)C1c1cccc(C#N)c1` (stereo not drawn), the Activity in the series with HT-29 [1] was 60.5%; with HT-29 [2] it was 18.5%; in the series on HT-29 [3], 51%; in the series with HT-29 [4], 15.6%; with HT-29 [7], 13.3%; in the series on 518A2 [8], “Dose-dependent effect”. The Activity is reported as 69.4% in the series on 518A2 [12]; 10.1% in the series with HT-29 [13]; 10.6% in the series with HT-29 [16]; over 68% in the series with EA.hy 926 [18]; 59.6% in the series on HT-29 [19]; 11.8% with HT-29 [24]. In addition, the Activity with HT-29 [27] was determined as 4.2%; in the series with HT-29 [28], 19.7%; with Chorioallantoic membrane [29] it was 56%; in the series with HT-29 [30], 25.1%. Besides, the outcome in the series with Chorioallantoic membrane [5], with Chorioallantoic membrane [9], at Tubulin (Homo sapiens), with 518A2 [14], in the series on 518A2 [21] and with EA.hy 926 [23] was Active. The outcome with Chorioallantoic membrane [25] and in the series with Chorioallantoic membrane [32] was Active. Besides, the IC50 in the series on A2780 [6] was 14.8 nM; with 518A2 [8] it was under 0.1 nM; in the series with PANC-1 it was under 0.1 nM; in series [10], 17.9 nM; in [15], 0.41 nM; in the series with DLD-1, 2.6 nM. For the same compound, the IC50 was 4.3 nM with EA.hy 926 [20], 110 nM in the series with HT-29 [26] and under 0.1 nM in series [31]. Also, the result in the series with A2780 [11], in the series on Chorioallantoic membrane [17] and in the series with Chorioallantoic membrane [22] was inactive.
Turning to `COc1c(I)cc(C2C(C#N)=C(N)Oc3c2ccc2ccccc32)cc1I` (stereo not drawn), the IC50 with A2780 [6] turned out to be 16.4 nM; in the series on 518A2 [8], 37.1 nM; in the series with PANC-1, 13.1 nM; in series [10], 18.2 nM; in series [15], 22.8 nM; in the series on DLD-1, 15 nM. Also, the IC50 is 17.9 nM with EA.hy 926 [20], 45.2 nM in the series on HT-29 [26], 29.5 nM in the series with HCT-116 and 16.5 nM in series [31]. The Activity entry in the series on 518A2 [8] is “Dose-dependent effect”. For the same compound, in series [33], the solubility result is recorded as “Insoluble”.
